ChEMBL document CHEMBL3627705 (Bioorg Med Chem Lett, 2015)

Tests used:
[1] = target: T1, Corticotropin-releasing factor receptor 1 (Homo sapiens, UniProt P34998); experiment: Displacement of [125I]-Tyr0-sauvagine from human CRF1 receptor expressed in HEK293T cells after 2 hrs by scintillation counting; format: cell-based, HEK-293T
T1 sequence (P34998 whole entry): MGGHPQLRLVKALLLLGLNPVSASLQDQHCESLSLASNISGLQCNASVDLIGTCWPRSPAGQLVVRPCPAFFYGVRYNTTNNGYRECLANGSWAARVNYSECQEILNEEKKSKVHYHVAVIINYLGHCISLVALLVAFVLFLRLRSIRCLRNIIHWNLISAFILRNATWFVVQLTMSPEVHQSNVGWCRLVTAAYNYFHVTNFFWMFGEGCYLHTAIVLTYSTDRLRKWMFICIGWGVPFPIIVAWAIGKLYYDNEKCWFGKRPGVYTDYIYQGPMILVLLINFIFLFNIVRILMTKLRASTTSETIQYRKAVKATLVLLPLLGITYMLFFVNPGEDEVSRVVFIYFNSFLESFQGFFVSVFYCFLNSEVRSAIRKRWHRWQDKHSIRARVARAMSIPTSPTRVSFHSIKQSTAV

[2] = target: T2, Corticotropin-releasing factor receptor 2 (Homo sapiens) (UniProt Q13324); experiment: Displacement of [125I]-antisauvagine-30 from human CRF2 receptor expressed in HEK293T cells at 1 uM after 2 hrs by scintillation counting; format: cell-based; details: HEK-293T
T2 sequence (whole entry): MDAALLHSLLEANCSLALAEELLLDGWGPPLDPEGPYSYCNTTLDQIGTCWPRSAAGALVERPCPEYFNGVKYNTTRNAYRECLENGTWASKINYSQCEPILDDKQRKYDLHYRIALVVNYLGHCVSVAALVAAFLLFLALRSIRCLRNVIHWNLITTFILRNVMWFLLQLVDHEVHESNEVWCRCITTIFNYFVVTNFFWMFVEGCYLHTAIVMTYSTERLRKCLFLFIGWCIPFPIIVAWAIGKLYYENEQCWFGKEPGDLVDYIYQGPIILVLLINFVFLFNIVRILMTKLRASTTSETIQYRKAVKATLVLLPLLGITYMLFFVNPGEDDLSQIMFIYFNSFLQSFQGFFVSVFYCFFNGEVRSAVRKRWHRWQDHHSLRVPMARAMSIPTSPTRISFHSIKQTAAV
Summary of the method: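 Competition binding at 23 °C on HEK293T cells transfected with human CRF2 receptor. Each ligand tested at 1 μM against the radiotracer [125I]antisauvagine-30. Read-out is mean % displacement of specific radiotracer binding, n = 2.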

[3] = Lipophilicity, logP of the compound at pH 7.4; format: physicochemical; details: buffer
Summary of the method: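 Octanol/aqueous buffer shake-flask partition at pH 7.4, done on the 18F-labelled radioligands; mean ± SD of n = 4.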

Brain = experiment: Drug uptake in cynomolgus monkey brain assessed as whole-brain time-activity curve by MicroPET imaging analysis; format: ADME, tissue-based, Macaca fascicularis; details: in vivo

Compound | Ki [1] | inhibition [2] | further results
CCCCN(CC)c1cc(C)nc2c1NC(=O)CN2c1ccc(Br)cc1Br | 1.3 nM | 9.4% | –
CCCCN(CC)c1cc(C)nc2c1NC(=O)CN2c1ccc(Cl)cc1Br | 2.5 nM | – | –
CCCCN(CC)c1cc(C)nc2c1N(C)C(=O)CN2c1ccc(Br)cc1Br | 2.4 nM | – | –
CCCCN(CC)c1cc(C)nc2c1NC(=O)CN2c1ccc(Cl)cc1C | 5.4 nM | – | –
CCCCN(CC)c1cc(C)nc2c1NC(=O)CN2c1ccc(Br)cc1CC | 2.5 nM | 2.1% | –
CCCCN(CC)c1cc(C)nc2c1NC(=O)CN2c1ccc(C(C)(C)C)cc1Br | 4.2 nM | -3.8% | –
CCCCN(CC)c1cc(C)nc2c1NC(=O)CN2c1ccc(Br)cc1Cl | 2.7 nM | – | –
Cc1cc(N(C)C)c2c(n1)N(c1ccc(C(C)C)cc1Br)CC(=O)N2C/C=C/CF | 14.2 nM | – | –
CCCCN(CC)c1cc(C)nc2c1NC(=O)CN2c1ccc(C(C)C)cc1Br | 2.4 nM | 0.7% | –
CCCCN(CC)c1cc(C)nc2c1NC(=O)CN2c1ccc(C)cc1C | 3.9 nM | 6.8% | –
Cc1cc(N(C)C)c2c(n1)N(c1ccc(C(C)C)cc1Br)CC(=O)N2CCCCF | 21.6 nM | – | –
CCN(C)c1cc(C)nc2c1N(CCCCF)C(=O)CN2c1ccc(C(C)C)cc1Br | 13.9 nM | – | –
CCCN(CCC)c1cc(C)nc2c1NC(=O)CN2c1ccc(C(C)C)cc1Br | 3.1 nM | – | –
CCCN(CCC)c1cc(C)nc2c(-c3cnc(N(C)C)cc3C)c(C)nn12 | – | 23.8% | –
CCN(CC)c1cc(C)nc2c1N(CCF)C(=O)CN2c1ccc(C(C)C)cc1Br | 7.3 nM | – | –
CCCCN(CC)c1cc(C)nc2c1NC(=O)CN2c1ccc(C)cc1Cl | 4.4 nM | – | –
CCCCN(CC)c1cc(C)nc2c1NC(=O)CN2c1ccc(OC)cc1C | 4 nM | -2.3% | –
CC[C@H](C)[C@H](NC(=O)[C@@H](NC(=O)[C@H](CC(=O)O)NC(=O)[C@H](CC(C)C)NC(=O)[C@H](CC(C)C)NC(=O)[C@H](CC(C)C)NC(=O)[C@H](CCCN=C(N)N)NC(=O)[C@H](CC(N)=O)NC(=O)[C@H](CC(N)=O)NC(=O)[C@H](C)NC(=O)[C@H](C)NC(=O)[C@H](CCC(N)=O)NC(=O)[C@H](CCC(N)=O)NC(=O)[C@H](CCCCN)NC(=O)[C@H](CCC(=O)O)NC(=O)[C@H](CCCCN)NC(=O)[C@H](CCC(=O)O)NC(=O)[C@H](CCC(N)=O)NC(=O)[C@H](CCCCN)NC(=O)[C@H](CCC(=O)O)NC(=O)[C@@H](NC(=O)[C@H](CCC(=O)O)NC(=O)[C@@H](NC(=O)[C@H](CCSC)NC(=O)[C@H](CCCCN)NC(=O)[C@H](CCCN=C(N)N)NC(=O)[C@H](CC(C)C)NC(=O)[C@H](CC(C)C)NC(=O)[C@H](CCC(=O)O)NC(=O)[C@H](CC(C)C)NC(=O)[C@H](CO)NC(=O)[C@H](CC(C)C)NC(=O)[C@H](CC(=O)O)NC(=O)[C@@H](NC(=O)[C@H](CO)NC(=O)[C@@H](NC(=O)[C@@H]1CCCN1C(=O)[C@@H]1CCCN1C(=O)CNC(=O)[C@@H]1CCC(=O)N1)[C@@H](C)CC)[C@@H](C)CC)[C@@H](C)CC)[C@@H](C)CC)[C@@H](C)O)C(=O)O | – | 100% | –
CCN(C)c1cc(C)nc2c1N(CCCC[17F])C(=O)CN2c1ccc(C(C)C)cc1Br | – | – | logD [3]: 2.22; SUV (Brain): <= 1
Cc1cc(N(C)C)c2c(n1)N(c1ccc(C(C)C)cc1Br)CC(=O)N2CCF | 59 nM | – | –
Cc1cc(N(C)C)c2c(n1)N(c1ccc(C(C)C)cc1Br)CC(=O)N2 | 180 nM | – | –
Cc1cc(N(C)C)c2c(n1)N(c1ccc(C(C)C)cc1Br)CC(=O)N2CCCC[17F] | – | – | logD [3]: 2.19
CCCCN(CC)c1cc(C)nc2c1NC(=O)CN2c1ccc(Cl)cc1Cl | 3.4 nM | 0.9% | –
CCN(C)c1cc(C)nc2c1NC(=O)CN2c1ccc(C(C)C)cc1Br | 16.4 nM | – | –
CCCCN(CC)c1cc(C)nc2c1NC(=O)CN2c1ccc(C)cc1Br | 4.4 nM | 5.5% | –
CCCCN(CC)c1cc(C)nc2c1NC(=O)CN2c1ccc(I)cc1C | 3.4 nM | – | –
CCCCN(CC)c1cc(C)nc2c1NC(=O)CN2c1ccc(Br)cc1C | 4.4 nM | 5.9% | –
